Results on seven molecules are retold here after ChEMBL document CHEMBL4842319, “Synthesis of alkynylated 1,2,4-oxadiazole/1,2,3-1H-triazole glycoconjugates: Discovering new compounds for use in chemotherapy against lung carcinoma and Mycobacterium tuberculosis” (Eur J Med Chem, 2021).

≈ marks a conversion by molar mass, not a printed value.

The test system of one data set is SK-MEL-103. Description: Cytotoxicity against human SK-MEL-103 cells assessed as inhibition of cell proliferation at 25 uM incubated for 72 hrs by MTT assay relative to control. Set-up: scale not given: the % may be the effect or the level left. The class given is functional. A digest of the protocol: (§1)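 Tumor lines from NCI. PC-3, HCT-116 and NCIH-460 were grown in RPMI 1640; SKMEL-103 and AGP-01 in DMEM; all with 10% FBS at 37 °C, 5% CO2. Seeding was 0.3×10⁶ cells/mL for SKMEL-103 and AGP-01, 0.1×10⁶ for PC-3 and NCIH-460, and 0.7×10⁵ for HCT-116. Cells were exposed to compound at 25 µM for 72 h. Cells were centrifuged, 1% MTT added for 3 h, formazan dissolved in DMSO and read at 570 nm.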

The nature of data set [1]: Cytotoxicity against human AGP01 cells assessed as inhibition of cell proliferation at 25 uM incubated for 72 hrs by MTT assay relative to control. The class given is functional. Set-up: scale not given: the % may be the effect or the level left. A digest of the protocol:
as §1

The next data set relates to HCT-116. Description: Cytotoxicity against human HCT-116 cells assessed as inhibition of cell proliferation at 25 uM incubated for 72 hrs by MTT assay relative to control. The class given is functional. Also on record: scale not given: the % may be the effect or the level left. A digest of the protocol: as §1
The test system of another data set is PC-3. Description: Cytotoxicity against human PC-3 cells assessed as inhibition of cell proliferation at 25 uM incubated for 72 hrs by MTT assay relative to control. It counts as functional. Also on record: scale not given: the % may be the effect or the level left. In outline: as §1
The next data set deals with NCI-H460. Description: Cytotoxicity against human NCI-H460 cells assessed as inhibition of cell proliferation at 25 uM incubated for 72 hrs by MTT assay relative to control. Set-up: scale not given: the % may be the effect or the level left. It counts as functional. A digest of the protocol:
as §1

The subject of data set [2] is Mycobacterium tuberculosis. Description: Antimycobacterial activity against Mycobacterium tuberculosis H37Ra ATCC 25177 assessed as inhibition of bacterial growth incubated for 9 days by resazurin microtiter assay. As to conditions: H37Ra ATCC 25177, 216 h, time 9 day. The class given is functional. In outline:
(§2)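 REMA broth microdilution in 7H9-S medium, run in duplicate. Test compounds were serially two-fold diluted on the plate from 64 to 0.5 µg/mL. Inoculum taken from fresh Löwenstein-Jensen culture, adjusted to McFarland no. 1 and diluted 1:20. Plates were sealed and incubated at 37 °C in normal atmosphere for 9 days, then resazurin was added. Rifampicin and ethambutol served as standards. MIC reported in µg/mL.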

Data set [3] deals with Mycobacterium tuberculosis. Description: Antimycobacterial activity against Mycobacterium tuberculosis H37Rv ATCC 27294 assessed as inhibition of bacterial growth incubated for 9 days by resazurin microtiter assay. The class given is functional. As to conditions: H37Rv ATCC 27294, 216 h, time 9 day. A digest of the protocol: as §2
Data set [4] in a line: Cytotoxicity against mouse RAW264.7 cells assessed as reduction in cell viability incubated for 48 hrs by MTT assay. The class given is cell-based. A digest of the protocol: (§3)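 RAW 264.7 macrophages and HepG2 cells were cultured in DMEM at 37 °C, 5% CO2. For the assay, 10⁵ cells/well were preincubated for 24 h, then exposed to compounds at […] for 48 h, in duplicate. MTT (5 mg/mL in PBS) was added for 2 h and absorbance read at 570 nm. Untreated wells served as the negative control. CC50 obtained by regression analysis.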

A short description of data set [5]: Cytotoxicity against human HepG2 cells assessed as reduction in cell viability incubated for 48 hrs by MTT assay. It counts as cell-based. In outline: as §3
A short description of data set [6]: Selectivity index, ratio of CC50 for mouse RAW264.7 cells to MIC for antimycobacterial activity against Mycobacterium tuberculosis H37Rv ATCC 27294. As to conditions: read-out: Selectivity Index. The class given is toxicity.
Data set [7] in a line: Selectivity index, ratio of CC50 for human HepG2 cells to MIC for antimycobacterial activity against Mycobacterium tuberculosis H37Rv ATCC 27294. It counts as toxicity. The following applies: read-out: Selectivity Index.

In the case of `C#CCN(c1nc(-c2cccc([N+](=O)[O-])c2)no1)C1CCCCC1`, the Activity in the data set with SK-MEL-103 is 44.4%; in data set [1], 46%; with HCT-116 it was 24.8%; with PC-3, 7.2%; in the data set on NCI-H460, 5.8%. The MIC in data set [2] and in [3] was no less than 64 µg/mL each time. In addition, the half-maximal cytotoxic concentration (CC50) at 48 h was found to be 34.2 µg/mL (≈ 105 µM) in [4] and 45.5 µg/mL (≈ 139 µM) in [5]. Also, the selectivity ratio in [6] is less than 0.53; in data set [7] it was less than 0.71.
In the case of `CC(=O)OC[C@H]1O[C@H](OC[C@@H](Cn2cc(CN(c3nc(-c4ccc([N+](=O)[O-])cc4)no3)C3CCCCC3)nn2)OC(C)=O)C=C[C@@H]1OC(C)=O`, the Activity in the data set with SK-MEL-103 stood at 30.6%; in data set [1] it was 47.6%; in the data set on HCT-116 it was 39.1%; in the data set on PC-3, 28.8%; in the data set on NCI-H460, 36.3%. Besides, the MIC in [2] and in data set [3] was no less than 64 µg/mL in each case. Further, the CC50 at 48 h in data set [5] was greater than 200 µg/mL. Besides, the selectivity ratio in data set [6] was determined as 1.25.
Take `CC(=O)OC[C@H]1O[C@H](OC[C@@H](Cn2cc(CN(c3nc(-c4cccc(C)c4)no3)C3CCCCC3)nn2)OC(C)=O)C=C[C@@H]1OC(C)=O`: the Activity is 69% in the data set on SK-MEL-103; 38.9% in data set [1]; 69.5% with HCT-116; 9.2% with PC-3; 26.1% with NCI-H460. Also, the MIC in data set [2] and in data set [3] was no less than 64 µg/mL in each case. Besides, the values for the CC50 at 48 h in [4] and in [5] were 46.4 µg/mL (≈ 69.6 µM) and 39.2 µg/mL (≈ 58.8 µM), respectively. Also, the selectivity ratio in data set [6] was less than 0.72; in data set [7] it was less than 0.61.
Consider `C#CCN(c1nc(-c2ccccc2)no1)C1CCCCC1`, for which the Activity turned out to be 28.6% in the data set on SK-MEL-103, 47% in data set [1], 23.7% with PC-3 and 22.6% in the data set on NCI-H460. Moreover, the MIC in data set [2] and in data set [3] was no less than 64 µg/mL throughout. The CC50 at 48 h in data set [4] was 32.1 µg/mL (≈ 114 µM); in data set [5], 109 µg/mL (≈ 386 µM). Also, the selectivity ratio in data set [6] was less than 0.5; in [7], less than 1.69.
With `C#CCN(c1nc(-c2cccc(Br)c2)no1)C1CCCCC1`, the Activity in the data set on SK-MEL-103 came to 39.4%; in data set [1], 69.1%; in the data set on HCT-116 it was 65.6%; in the data set on PC-3, 58.6%; with NCI-H460 it was 17.9%. Besides, the MIC in data set [2] was no less than 64 µg/mL; in data set [3], 32 µg/mL (≈ 88.8 µM). For the same molecule, the CC50 at 48 h in data set [4] turned out to be 31.8 µg/mL (≈ 88.2 µM); in data set [5], 53.5 µg/mL (≈ 148 µM). In addition, the selectivity ratio was 0.9 in [6] and 1.67 in data set [7].
Regarding `CC(=O)OC[C@H]1O[C@H](OC[C@@H](Cn2cc(CN(c3nc(-c4ccc(F)cc4)no3)C3CCCCC3)nn2)OC(C)=O)C=C[C@@H]1OC(C)=O`, the Activity with SK-MEL-103 was determined as 20.7%; in data set [1], 69.4%; in the data set with HCT-116, 44.9%; in the data set on PC-3 it was 7.1%; in the data set with NCI-H460 it was 17.7%. In addition, the MIC in [2] and in data set [3] was no less than 64 µg/mL each time. Further, the cytotoxic concentration (CC50) at 48 h in data set [4] came to 31.5 µg/mL (≈ 46.9 µM); in [5], 28.8 µg/mL (≈ 42.9 µM). Besides, the selectivity ratio in data set [6] is less than 0.49; in data set [7], less than 0.45.
Turning to `C#Cc1ccc(-c2noc(NC3CCCCC3)n2)cc1`, the Activity is reported as 40.1% with SK-MEL-103; 44.4% in data set [1]; 60.7% with HCT-116; 46% in the data set on PC-3; 34% in the data set on NCI-H460. The MIC in [2] and in data set [3] was 32 µg/mL (≈ 120 µM) each time. Moreover, the CC50 at 48 h in data set [4] was determined as 19.8 µg/mL (≈ 74.1 µM); in data set [5] it was 54.2 µg/mL (≈ 203 µM). Also, the selectivity ratio in data set [6] came to 0.62; in data set [7], 1.69.
